# Most compounds without a hit are left out; they make up all but 2.2% or so of the library.
# MT stabilize HCS: microtubule stabilizers in HeLa cells, primary screen, imaging, high-content imaging; AID 2205, 2009; HeLa tubulin immunostaining HCS, 24 h; share of cells brighter than vehicle mean+2SD; 200,000 tested, 0.83% active; % tubulin-high responders, % at 10 µM;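 active = plate Z-score above 3 for both tubulin-high and condensed-nucleus cell shares, with cell loss under 80%, at 10 µM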;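 also: anti alpha tubulin signal scored within the nucleus-defined area of each cell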
# b-catenin transl: modulators of beta-catenin nuclear translocation, primary screen, imaging, HeLa cells, immunofluorescence, high-content | nuclear translocation activity, % at 5 µM | 190,000 tested, 0.3% active | AID 1665, 2009;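 active = nuclear translocation activity above 50% at 5 µM, with a well cell count of 50 or more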;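 also: per-cell ratio of nuclear to cytoplasmic median beta-catenin stain intensity; plate controls were DMSO negative control for no effect and GSK-3 inhibitor IX positive control for full effect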
#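 test system = HeLa cells, endogenous beta-catenin | dosing = single 5 µM dose plus 0.02–20 µM confirmation series | times = compound treatment 24 h, 37°C, 5% CO2 | technique = beta-catenin immunofluorescence imaging with DAPI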
# IEC-6 tox: cytotoxicity in IEC-6 intestinal epithelial cells, primary screen, cytotoxicity control for KLF5 inhibitor project, cell-based, luminescence; inhibition, % at 5 µM; IEC-6 cytotoxicity, luminescence viability; AID 1825, 2009; 290,000 tested, 0.78% active; in the data active = inhibition above about 22%;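 also: 0% = plate median of test compound wells and 100% = cytotoxic reference compound wells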
# BaF3 parental: parental Ba/F3 cell viability inhibition, counter-screen for JAK2V617F inhibitor project, murine pro-B, CellTiter-Glo luminescence; CellTiter-Glo ATP luminescence; inhibition, % at 5.6 µM; 220,000 tested, 1.1% active;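 active = inhibition above a per-campaign cutoff, the mean inhibition of all tested compounds plus 3 SD, cut at about 27% in these data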;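 also: 0% = DMSO wells and 100% = JAK Inhibitor I control wells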
# Ba/F3 V617F tox: reduced viability of JAK2V617F-dependent Ba/F3 cells, primary screen, JAK2V617F inhibitor project, cell-based, Ba/F3 EpoR-JAK2V617F, luminescence. 220,000 tested, 1.1% active. inhibition, % at 5.6 µM. ATP luminescence;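 active = inhibition above the campaign mean plus 3 SD over all tested compounds, cut at about 24% in these data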;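 also: cytokine-independent growth of Ba/F3 cells driven by EpoR plus mutant JAK2; 0% = DMSO-treated cells and 100% = JAK inhibitor I control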
# APP transl inh: inhibitors of APP translation via 5'UTR reporter, primary screen, APP 5'UTR luciferase, SH-SY5Y cells; inhibition, % at 2 µM; SH-SY5Y APP 5'UTR-luciferase reporter, luminescence; 190,000 tested, 0.82% active;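 active = inhibition above a set limit, derived from the sample mean plus 3 SD, cut at about 45% in these data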
# The depositor's hits bear a star; . = no result given.
SMILES,MT stabilize HCS,b-catenin transl,IEC-6 tox,BaF3 parental,Ba/F3 V617F tox,APP transl inh
CC(=O)c1ccc(N2CCN(CN3C(=O)CC4(CCCC4)C3=O)CC2)c(F)c1,.,.,-5,.,.,.
COc1ccc(NC(=O)c2nc(C)c(C3(C)CC(c4cccnc4)=NO3)s2)cc1 (stereo not given),.,76*,.,.,.,.
C=C(c1ccc(OC)cc1)c1ccc(OC)cc1,6,88*,-4,2,-4,-14
Cc1c(C(=O)N2CC(C)OC(C)C2)[nH]c2ccc(Br)cc12 (stereo not given),.,.,0,.,.,.
COc1ccc(CNc2ncnc3c2[nH]c2ccccc23)cc1,.,0,10,1,1,.
COc1ccc(OC)c(Nc2nc(NCCCN(C)C)nc(N)c2[N+](=O)[O-])c1,.,-3,9,50*,58*,.
CC(C)(C)C#CC(CCc1ccccc1)OS(N)(=O)=O (stereo not given),.,.,0,.,.,.
CCC(C)(C)n1nnnc1C(c1ccccc1F)N1CCN(C(=O)c2ccco2)CC1 (stereo not given),.,.,3,.,.,.
O=C1CC(c2ccccc2F)c2cc3c(cc2N1)CCC3 (stereo not given),44*,131*,16,77*,63*,64*
COc1ccc(OC)c(C2=NOC(C(=O)NCc3cccs3)C2)c1 (stereo not given),23*,-1,4,9,2,9
COc1cc2c(cc1O)CC[C@@H]1[C@@H]2CC[C@]2(C)[C@@H](O)CC[C@@H]12,.,20,74*,78*,76*,93*
COc1ccc(NC(=O)CSc2nc3ccccc3c3nc4ccccc4n23)cc1,25*,28,-3,5,-1,81*
CCOCCn1c(N2CCN(c3ccccc3)CC2)nc2c1c(=O)[nH]c(=O)n2C,3,-1,-2,54*,17,-16
Cc1ccc(N=Nc2c(N)nn(-c3ccccc3)c2N)cc1,10*,2,25*,35*,47*,-24
COc1ccc(N(CC(=O)N2CCN(Cc3ccccc3)CC2)S(C)(=O)=O)c(OC)c1,.,.,1,.,.,.
Cc1cccc2cc(-c3ccccc3)c(-c3ccccc3)c[n+]12,2,-2,4,72*,90*,0
Cc1ccc(Cn2ncc(Cl)c(Cl)c2=O)cc1,4,2,2,5,-1,31
CC(C)c1ccc(S(=O)(=O)/N=C2/C=C(Sc3ncn[nH]3)C(=O)c3ccccc32)cc1,4,0,39*,74*,54*,34
Brc1cccc(-c2nnc3n2CCCCC3)c1,3,-6,-1,96*,-2,-1
O=C(CN(Cc1ccc(F)cc1)C(=O)CNS(=O)(=O)c1ccc(Cl)cc1)NCC1CCCO1 (stereo not given),.,.,-7,.,.,.
CC(=O)Nc1cccc(C(=O)/C=C/c2ccc(/C=C/C(=O)c3cccc(NC(C)=O)c3)cc2)c1,35,6,-1,6,1,92*
N#C/C(=C\c1c(N2CCCCC2)nc2ccccn2c1=O)S(=O)(=O)c1ccccc1,.,-1,-2,-3,-5,.
CCn1nc(C)cc1C(=O)N1CCCC(C(=O)c2ccc(OC)cc2C)C1 (stereo not given),.,.,-6,.,.,.
O=C(COC(=O)c1ccc2ccccc2c1O)NCC(F)(F)F,.,1,2,3,-2,.
N#Cc1c(NC(=O)CCCC(=O)O)sc2c1CCCCC2,2,-4,-5,0,-4,46*
SMILES,MT stabilize HCS,b-catenin transl,IEC-6 tox,BaF3 parental,Ba/F3 V617F tox,APP transl inh
COc1ccc(S(=O)(=O)N2CCCCC2)cc1NC(=O)c1ccco1,.,.,4,.,.,.
COc1ccccc1NC(=O)c1ccc(-c2ccc(Br)cc2)o1,39*,2,1,4,-1,-19
CC(=O)N1c2ccc(S(=O)(=O)NCCC(=O)Nc3ccc(OC(F)(F)F)cc3)cc2CC1C (stereo not given),.,.,-1,.,.,.
Cc1onc(-c2ccccc2)c1C(=O)NC(=S)Nc1sc2c(c1C#N)CCCC2,5,2,-1,8,4,1
O=C(CN1CCN(c2ccccc2Cl)CC1)NC1CCCc2ccccc21 (stereo not given),3,0,-2,3,2,-19
O=C(CC1(O)C(=O)N(Cc2cccc3ccccc23)c2ccccc21)c1cccnc1 (stereo not given),3,-2,12,54*,68*,56*
COc1cccc(Cn2cc(N)cn2)c1,4,-1,5,2,0,2
